From ChEMBL document CHEMBL2380254, “Optimization of tocotrienols as antiproliferative and antimigratory leads” (Eur J Med Chem, 2013)
Activity calls are given as the source filed them. The calls are words filed in the database; no cut-off is given here.

Columns and labels:
MDA-MB-231 = assay: Antimigratory activity against human MDA-MB-231 cells after 24 hrs by wound-healing assay; format: functional, cell-based; conditions: MDA-MB-231, 24 h
Procedure, shortened: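 MDA-MB-231 in RPMI 1640 with 10% FBS grown to >95% confluent monolayer, scratched with a pipette tip and washed. Then 24 h exposure in 0.5% serum at five non-toxic concentrations in DMSO, triplicate, DMSO as negative control. Diff Quick fixed and stained; migrated cells counted in ≥3 random 40× fields. IC50 = concentration inhibiting migration of 50% of cells.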

MCF7 = assay: Growth inhibition of human MCF7 cells after 48 hrs by sulforhodamine B assay; format: functional; conditions: MCF7, 48 h
Procedure, shortened: (§1)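 NCI-60 panel cells grown in RPMI 1640 with 5% FBS and 2 mM L-glutamine, seeded at 5000–40,000 cells/well and preincubated 24 h. Five 10-fold dilutions (0.001–100 µM) from DMSO stocks were added for 48 h at 37 °C. Adherent cells were fixed with cold TCA (10% final) for 60 min at 4 °C, stained with 0.4% SRB, and read at 515 nm. GI50 was set where 100×(T−T0)/(C−T0)=50.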

OVCAR-8 = assay: Growth inhibition of human OVCAR8 cells after 48 hrs by sulforhodamine B assay; format: functional; conditions: OVCAR-8, 48 h; procedure, shortened: as §1
SK-MEL-28 = assay: Growth inhibition of human SK-MEL-28 cells after 48 hrs by sulforhodamine B assay; format: functional; conditions: SK-MEL-28, 48 h; procedure, shortened: as §1
SNB-75 = assay: Growth inhibition of human SNB75 cells after 48 hrs by sulforhodamine B assay; format: functional; conditions: SNB-75, 48 h
Procedure, shortened: (§2)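 NCI-60 five-dose screen. Cells were grown in RPMI 1640 with 5% FBS and 2 mM L-glutamine, plated at 5000–40,000 cells/well and incubated 24 h before dosing, with T0 plates TCA-fixed. DMSO stocks were diluted to doses of […] and exposed 48 h at 37 °C, 5% CO2. Cells were fixed with cold TCA (final 10%, 60 min, 4 °C), stained with 0.4% SRB in 1% acetic acid for 10 min, solubilized in 10 mM trizma base and read at 515 nm. GI50 is where 100×(T−T0)/(C−T0)=50.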

SW-620 = assay: Growth inhibition of human SW620 cells after 48 hrs by sulforhodamine B assay; format: functional; conditions: SW-620, 48 h; procedure, shortened: as §2
MCF-10A [1] = assay: Selectivity index, ratio of IC50 for human MCF10A cells to ratio of IC50 for mouse +SA cells; format: functional
Procedure, shortened: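 Index is the IC50 in MCF10A divided by the IC50 in +SA. +SA cells were kept in serum-free DMEM/F12 defined medium and given BSA-conjugated compounds at 0–40 µM (DMSO <0.1%). MCF10A cells were plated at 10×10^4 cells/well and fed compounds in serum-free medium.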

MCF-10A [2] = assay: Antiproliferative activity against human MCF10A cells by MTT assay; format: cell-based
Procedure, shortened: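 MCF10A kept in DMEM/F12 with 5% horse serum, hydrocortisone, cholera toxin, insulin and EGF, plated at 10 × 10^4 cells/well. Compounds from DMSO stock (final DMSO <0.1%, equal across groups) fed in serum-free media. Viable cell number by MTT; IC50 by non-linear regression.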

+SA cell = assay: Antitumor activity against mouse +SA cells allografted in BALB/c mouse assessed as reduction in tumor volume at 0.5 mg, iv administered on day 40 post challenge for 14 days; format: functional, organism-based
Procedure, shortened: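 Female BALB/c mice, 3–4 months old, given 1 × 10^6 +SA cells into the #4 mammary fat pad under ketamine/xylazine. About 40 days later, once tumors were palpable, 0.5 mg in 0.1 mL propylene glycol/DMSO (1:1) by daily tail-vein injection for 14 days; vehicle controls. Caliper volume L×W²/2 and body weight recorded every other day. 14–15 mice/group; ANOVA with Duncan's test.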

Mus musculus = assay: Toxicity in BALB/c mouse allografted with mouse +SA cells assessed as body weight change at 0.5 mg, iv administered on day 40 post challenge for 14 days; format: organism-based, +SA cell; conditions: in vivo, 336 h
Procedure, shortened: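 Female BALB/c mice, 3–4 months old, received 1×10^6 +SA cells in 0.1 mL medium into the #4 mammary fat pad. About 40 days later, once tumors were palpable, daily tail-vein injections began for 14 days: 0.5 mg in 0.1 mL propylene glycol/DMSO (1:1), with vehicle controls. Body weight was recorded every other day, with 14–15 mice per group. Analysis used ANOVA with Duncan's test.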

SK-MEL-5 = assay: Growth inhibition of human SK-MEL-5 cells after 48 hrs by sulforhodamine B assay; format: functional; conditions: SK-MEL-5, 48 h; procedure, shortened: as §1
K562 = assay: Growth inhibition of human K562 cells after 48 hrs by sulforhodamine B assay; format: functional; conditions: K562, 48 h
Procedure, shortened: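 NCI-60 screen: cells in RPMI 1640 with 5% FBS and 2 mM glutamine, 5000–40,000 cells/well, preincubated 24 h. Five concentrations (10-fold dilutions; 100 to 0.001 µM) applied for 48 h at 37 °C. TCA fixation, SRB stain, absorbance at 515 nm. Time-zero plates included; GI50 where 100×(T−T0)/(C−T0)=50.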

## CC(C)=CCC/C(C)=C/CC/C(C)=C/CC[C@]1(C)CCc2c3c(cc(C)c2O1)OCN(CCCCCCCCCCO)C3
MDA-MB-231
  IC50: 7.2 µM

## CC(C)=CCC/C(C)=C/CC/C(C)=C/CC[C@]1(C)CCc2c3c(c(C)c(C)c2O1)OCN(CCCCCO)C3
MCF7
  GI50: 3.74 µM
OVCAR-8
  GI50: 6.39 µM
SK-MEL-28
  GI50: 5.89 µM
SNB-75
  GI50: 4.03 µM
SW-620
  GI50: 6.05 µM
MCF-10A [1]
  Ratio IC50: 5.24
MCF-10A [2]
  IC50: 8.9 µM

## COc1ccc(CCNCc2c(O)c(C)c(C)c3c2CC[C@@](C)(CC/C=C(\C)CC/C=C(\C)CCC=C(C)C)O3)cc1OC
+SA cell
  Activity: Active
Mus musculus
  Activity: Non-toxic

## CC(C)=CCC/C(C)=C/CC/C(C)=C/CC[C@]1(C)CCc2c3c(cc(C)c2O1)OCN(CCCCO)C3
SK-MEL-5
  GI50: 14.5 µM
K562
  GI50: 7.42 µM
MDA-MB-231
  IC50: 2.2 µM
MCF-10A [1]
  Ratio IC50: 2.34
MCF-10A [2]
  IC50: 4.2 µM

## CC(C)=CCC/C(C)=C/CC/C(C)=C/CC[C@]1(C)CCc2c3c(cc(C)c2O1)OCN(CCCCCCCCO)C3
MCF7
  GI50: 0.515 µM
OVCAR-8
  GI50: 4.46 µM
SK-MEL-28
  GI50: 3.43 µM
SK-MEL-5
  GI50: 2.76 µM
SNB-75
  GI50: 4.11 µM
K562
  GI50: 0.772 µM
MDA-MB-231
  IC50: 4.9 µM
MCF-10A [1]
  Ratio IC50: 2.15
MCF-10A [2]
  IC50: 1.7 µM

## CC(C)=CCC/C(C)=C/CC/C(C)=C/CC[C@]1(C)CCc2c3c(c(C)c(C)c2O1)OCN(CCCCCCCCO)C3
MCF7
  GI50: 2.59 µM
OVCAR-8
  GI50: 2.67 µM
SK-MEL-28
  GI50: 2.62 µM
SK-MEL-5
  GI50: 2.9 µM
SNB-75
  GI50: 2.38 µM
K562
  GI50: 3.5 µM
MDA-MB-231
  IC50: 4.7 µM
MCF-10A [1]
  Ratio IC50: 1.43
MCF-10A [2]
  IC50: 2 µM

## CC(C)=CCC/C(C)=C/CC/C(C)=C/CC[C@]1(C)CCc2c3c(cc(C)c2O1)OCN(CCCCCCO)C3
MCF7
  GI50: 0.579 µM
OVCAR-8
  GI50: 4.45 µM
SK-MEL-28
  GI50: 2.01 µM
SK-MEL-5
  GI50: 2.5 µM
SNB-75
  GI50: 3.14 µM
K562
  GI50: 0.81 µM
MDA-MB-231
  IC50: 1.5 µM
MCF-10A [1]
  Ratio IC50: 1.92
MCF-10A [2]
  IC50: 2.5 µM

## CC(C)=CCC/C(C)=C/CC/C(C)=C/CC[C@]1(C)CCc2c3c(cc(C)c2O1)OCN(C1CCN(Cc2ccccc2)CC1)C3
MCF7
  GI50: 1.59 µM
OVCAR-8
  GI50: 1.4 µM
SK-MEL-28
  GI50: 2.01 µM
SNB-75
  GI50: 1.67 µM
SW-620
  GI50: 0.48 µM

## CC(C)=CCC/C(C)=C/CC/C(C)=C/CC[C@]1(C)CCc2c3c(cc(C)c2O1)OCN(CCc1ccc(O)cc1)C3
MCF7
  GI50: 1.28 µM
OVCAR-8
  GI50: 5.84 µM
SK-MEL-28
  GI50: 5.59 µM
SK-MEL-5
  GI50: 5.42 µM
SNB-75
  GI50: 4.74 µM
SW-620
  GI50: 1.59 µM
MDA-MB-231
  IC50: 2.4 µM
MCF-10A [1]
  Ratio IC50: 2.09
MCF-10A [2]
  IC50: 1.9 µM

## COc1ccc(CCN2COc3c(C)c(C)c4c(c3C2)CC[C@@](C)(CC/C=C(\C)CC/C=C(\C)CCC=C(C)C)O4)cc1OC
MCF-10A [1]
  Ratio IC50: 0.39
MCF-10A [2]
  IC50: 0.7 µM

## CC(C)=CCC/C(C)=C/CC/C(C)=C/CC[C@]1(C)CCc2cc(O)c(C)c(C)c2O1 [GAMMA-TOCOTRIENOL]
+SA cell
  Activity: inactive
MDA-MB-231
  IC50: > 40 µM
MCF-10A [1]
  Ratio IC50: 1.1
MCF-10A [2]
  IC50: 4.4 µM
Mus musculus
  Activity: Non-toxic

## CC(C)=CCC/C(C)=C/CC/C(C)=C/CC[C@]1(C)CCc2c3c(cc(C)c2O1)OCN(CCCCCO)C3
MCF7
  GI50: 3.74 µM
OVCAR-8
  GI50: 6.39 µM
SK-MEL-28
  GI50: 5.89 µM
SNB-75
  GI50: 4.03 µM
SW-620
  GI50: 6.05 µM
MCF-10A [1]
  Ratio IC50: 6.57
MCF-10A [2]
  IC50: 4.6 µM

## CC(C)=CCC/C(C)=C/CC/C(C)=C/CC[C@]1(C)CCc2c3c(cc(C)c2O1)OCN(CCCO)C3
MCF7
  GI50: 1.66 µM
OVCAR-8
  GI50: 1.95 µM
SK-MEL-28
  GI50: 1.78 µM
SNB-75
  GI50: 1.29 µM
SW-620
  GI50: 1.83 µM
MDA-MB-231
  IC50: 6 µM
MCF-10A [1]
  Ratio IC50: 3.61
MCF-10A [2]
  IC50: 6.5 µM

## CC(C)=CCC/C(C)=C/CC/C(C)=C/CC[C@]1(C)CCc2c3c(c(C)c(C)c2O1)OCN(CCc1ccc(O)cc1)C3
MDA-MB-231
  IC50: 4.5 µM
MCF-10A [1]
  Ratio IC50: 5.67
MCF-10A [2]
  IC50: 8.5 µM

## CC(C)=CCC/C(C)=C/CC/C(C)=C/CC[C@]1(C)CCc2c3c(c(C)c(C)c2O1)OCN(CCCCCCO)C3
MCF7
  GI50: 2.73 µM
OVCAR-8
  GI50: 3.06 µM
SK-MEL-28
  GI50: 2.76 µM
SK-MEL-5
  GI50: 2.88 µM
SNB-75
  GI50: 2.46 µM
K562
  GI50: 2.96 µM

## COc1ccc(CCN2COc3cc(C)c4c(c3C2)CC[C@@](C)(CC/C=C(\C)CC/C=C(\C)CCC=C(C)C)O4)cc1OC
MCF7
  GI50: 1.54 µM
OVCAR-8
  GI50: 2.2 µM
SK-MEL-28
  GI50: 1.75 µM
SNB-75
  GI50: 1.2 µM
SW-620
  GI50: 2 µM

## CC(C)=CCC/C(C)=C/CC/C(C)=C/CC[C@]1(C)CCc2c3c(c(C)c(C)c2O1)OCN(CCCCO)C3
MCF7
  GI50: 1.78 µM
OVCAR-8
  GI50: > 10 µM
SK-MEL-28
  GI50: > 10 µM
SK-MEL-5
  GI50: > 10 µM
SNB-75
  GI50: 9.35 µM
K562
  GI50: 2.46 µM
MDA-MB-231
  IC50: 10.7 µM
